# Activity calls are given as the source filed them. The rule behind the calls is not given here.
# How the values were obtained:
# RAW264.7 [1] = assay: Anti-inflammatory activity in mouse RAW264.7 cells assessed as inhibition of LPS-induced NO production by measuring remaining NO level at 20 ug/ml after 22 hrs by Griess assay relative to control; assay type: functional
# Summary of the method: (§1)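 RAW 264.7 cells seeded at 2×10^5/well, grown 24 h at 37 °C in 5% CO2, washed twice with PBS, given fresh medium, then exposed to LPS 1 µg/mL with or without test compound for 22 h. Nitrite in the medium read by Griess reagent at 540 nm against a sodium nitrite standard curve. IC50 obtained by nonlinear regression of % inhibition vs concentration. Means ± SD of three independent experiments.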
# RAW264.7 [2] = assay: Anti-inflammatory activity in mouse RAW264.7 cells assessed as inhibition of LPS-induced NO production by measuring […] level at 20 ug/ml after 22 hrs by Griess assay (reference value: 25.31 uM); assay type: functional; summary of the method: as §1
# RAW264.7 [3] = assay: Downregulation of LPS-stimulated iNOS protein expression level in mouse RAW264.7 cells preincubated for 30 mins followed by LPS stimulation for 16 hrs by Western blot analysis; assay type: functional, cell-based
# Summary of the method: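 Cells pretreated with a range of compound concentrations for 30 min, then stimulated with LPS 1 µg/mL for 16 h. iNOS protein analysed by western blot.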
# RAW264.7 [4] = assay: Downregulation of IFN-beta mRNA level in LPS-stimulated mouse RAW264.7 cells up to 20 ug/ml preincubated with cells followed by LPS stimulation for 4 hrs by RT-PCR method; assay type: functional, cell-based
# Summary of the method: (§2)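 Cells pretreated with compound for 30 min, then stimulated with LPS 1 µg/mL for 4 h. Total RNA extracted and cytokine mRNA measured by real-time PCR. Means ± SD of triplicate tests.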
# Mus musculus [5] = organism: Mus musculus; assay: Inhibition of IkB kinase in LPS-stimulated mouse RAW264.7 cells assessed as reduction in IkB-alpha phosphorylation up to 20 ug/ml preincubated with cells followed by LPS stimulation for 30 mins by Western blot analysis
# Summary of the method: (§3)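 Pretreatment with a range of compound concentrations for 30 min, then LPS 1 µg/mL for 30 min. IκBα, phospho-protein and related protein levels analysed by western blot.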
# RAW264.7 [6] = assay: Anti-inflammatory activity in mouse RAW264.7 cells assessed as inhibition of LPS-induced NO production after 22 hrs by Griess assay; assay type: functional, cell-based; summary of the method: as §1
# RAW264.7 [7] = assay: Downregulation of IKKbeta level in LPS-stimulated mouse RAW264.7 cells up to 20 ug/ml preincubated with cells followed by LPS stimulation for 16 hrs by Western blot analysis; assay type: functional, cell-based
# Summary of the method: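 RAW 264.7 cells pretreated with a range of compound concentrations, then stimulated with LPS 1 µg/mL for 16 h. IKK protein analysed by western blotting.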
# RAW264.7 [8] = assay: Downregulation of LPS-stimulated IL-1beta protein expression level in mouse RAW264.7 cells up to 20 ug/ml preincubated for 30 mins followed by LPS stimulation for 4 hrs by Western blot analysis; assay type: functional, cell-based
# Summary of the method: (§4)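 RAW 264.7 cells pretreated with a range of compound concentrations for 30 min, then stimulated with LPS 1 µg/mL for 4 h. Total protein extracted and cytokine levels analysed by western blotting.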
# RAW264.7 [9] = assay: Upregulation of HO-1 protein level in LPS-stimulated mouse RAW264.7 cells at 20 ug/ml preincubated for 30 mins followed by LPS stimulation for 16 hrs by Western blot method; assay type: functional, cell-based
# Summary of the method: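 RAW 264.7 cells pretreated with compound for 30 min, then stimulated with LPS 1 µg/mL for 16 h. HO-1 protein measured by western blotting.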
# [10] = target: T1, Interferon regulatory factor 3 (Mus musculus) (UniProt P70671); assay: Inhibition of LPS-stimulated IRF-3 phosphorylation at Ser-396 residue in mouse RAW264.7 cells up to 20 ug/ml preincubated for 30 mins followed by LPS stimulation for 30 mins by Western blot analysis; assay type: cell-based; summary of the method: as §3
# T1 sequence (whole entry): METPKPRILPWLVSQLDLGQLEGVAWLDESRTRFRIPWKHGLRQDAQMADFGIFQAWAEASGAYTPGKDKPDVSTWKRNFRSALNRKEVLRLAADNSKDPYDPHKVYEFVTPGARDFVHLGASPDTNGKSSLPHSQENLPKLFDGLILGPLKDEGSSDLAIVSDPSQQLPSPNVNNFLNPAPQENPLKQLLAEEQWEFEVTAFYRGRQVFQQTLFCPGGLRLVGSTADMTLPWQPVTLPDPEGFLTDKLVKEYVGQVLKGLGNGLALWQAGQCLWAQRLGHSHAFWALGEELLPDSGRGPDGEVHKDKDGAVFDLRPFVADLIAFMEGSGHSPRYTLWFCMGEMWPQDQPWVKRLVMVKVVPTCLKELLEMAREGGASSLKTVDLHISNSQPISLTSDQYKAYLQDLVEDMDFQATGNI
# RAW264.7 [11] = assay: Downregulation of IkB-alpha level in LPS-stimulated mouse RAW264.7 cells up to 20 ug/ml preincubated with cells followed by LPS stimulation for 30 mins by Western blot analysis; assay type: functional, cell-based; summary of the method: as §3
# RAW264.7 [12] = assay: Downregulation of LPS-stimulated iNOS mRNA expression level in mouse RAW264.7 cells preincubated for 30 mins followed by LPS stimulation for 4 hrs by RT-PCR method; assay type: functional, cell-based
# RAW264.7 [13] = assay: Downregulation of LPS-stimulated TNF-alpha protein expression level in mouse RAW264.7 cells up to 20 ug/ml preincubated for 30 mins followed by LPS stimulation for 4 hrs by Western blot analysis; assay type: functional, cell-based; summary of the method: as §4
# [14] = Cytotoxicity against mouse RAW264.7 cells assessed as survival at 40 ug/ml after 22 hrs by MTT assay relative to control; assay type: cell-based; conditions: read-out: Survival
# Summary of the method: (§5)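 RAW 264.7 cells were grown in DMEM with 10% heat-inactivated FBS at 37 °C and 5% CO₂, then plated at 2×10^5 per well for 24 h. After washing, cells received 1 µg/mL LPS with or without compound (up to 40 µg/mL) for 22 h. After the Griess read, MTT (final 500 µg/mL) was added for 3 h at 37 °C. Formazan was dissolved in DMSO and read at 570 nm, giving % survival versus control.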
# [15] = Cytotoxicity against mouse RAW264.7 cells assessed as survival up to 20 ug/ml after 22 hrs by MTT assay relative to control; assay type: cell-based; conditions: read-out: Survival; summary of the method: as §5
# Mus musculus [16] = organism: Mus musculus; assay: Inhibition of NF-kB transcriptional activity in LPS-stimulated mouse RAW264.7 cells up to 20 ug/ml preincubated for 2 hrs followed by LPS stimulation for 16 hrs by SEAP reporter gene assay
# Summary of the method: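 RAW-SEAP cells cultured 24 h, pretreated with compound for 2 h, then given LPS 1 µg/mL for 16 h. Supernatants heated at 65 °C for 5 min and reacted with buffer (2 M diethanolamine, 1 mM MgCl2, 500 µM MUP) in the dark at 37 °C for 1 h. Fluorescence read at ex 360/em 449 nm, normalized to protein, expressed relative to vehicle control without LPS.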
# RAW264.7 [17] = assay: Downregulation of LPS-stimulated IL-1beta mRNA expression level in mouse RAW264.7 cells preincubated for 30 mins followed by LPS stimulation for 4 hrs by RT-PCR method; assay type: functional, cell-based; summary of the method: as §2
# RAW264.7 [18] = assay: Anti-inflammatory activity in mouse RAW264.7 cells assessed as inhibition of LPS-induced NO production by measuring remaining NO level at 50 uM after 22 hrs by Griess assay relative to control; assay type: functional; summary of the method: as §1
# RAW264.7 [19] = assay: Anti-inflammatory activity in mouse RAW264.7 cells assessed as inhibition of LPS-induced NO production by measuring […] level at 50 uM after 22 hrs by Griess assay (reference value: 25.31 uM); assay type: functional; summary of the method: as §1
# RAW264.7 [20] = assay: Anti-inflammatory activity in mouse RAW264.7 cells assessed as inhibition of LPS-induced NO production at 50 uM after 22 hrs by Griess assay relative to control; assay type: functional; conditions: RAW264.7, 22 h; summary of the method: as §1
Structure (SMILES),Activity (RAW264.7 [1]) [%],Activity (RAW264.7 [2]) [µM],other results
O=C1c2cc(O)cc(O)c2C(=O)N1Cc1ccccc1Br,38.8,9.65,
COc1cc(OC)c2c(c1)C(=O)N(CCOC(=O)CCl)C2=O,48.9,12.14,
O=C1c2cc(O)cc(O)c2C(=O)N1Cc1ccc(Br)cc1,32.4,8.04,
COc1cc(OC)c2c(c1)C(=O)N(CCOC(C)=O)C2=O,97.1,24.13,
Cc1cccc(CN2C(=O)c3cc(O)cc(O)c3C2=O)c1,41.7,10.36,
CCCCN1C(=O)c2cc(O)cc(O)c2C1=O,73.4,18.24,
COc1cc(OC)c2c(c1)C(=O)N(Cc1cccc(F)c1)C2=O,75.1,18.65,
CCCCN1C(=O)c2cc(OC)cc(OC)c2C1=O,79.3,19.7,
COc1cc(OC)c2c(c1)C(=O)N(Cc1ccccc1Br)C2=O,83.7,20.79,
CC(C)CN1C(=O)c2cc(O)cc(O)c2C1=O,84.8,21.07,
CCN1C(=O)c2cc(OC)cc(OC)c2C1=O,43.5,10.81,
CCCCCCCN1C(=O)c2cc(OC)cc(OC)c2C1=O,84.5,20.99,
COc1cc(OC)c2c(c1)C(=O)N(C(C)C)C2=O,97.9,24.34,
COc1cc(OC)c2c(c1)C(=O)N(CC(C)C)C2=O,86.3,21.45,
CCC(=O)OCCN1C(=O)c2cc(OC)cc(OC)c2C1=O,101.9,25.31,
CCCCCCCN1C(=O)c2cc(O)cc(O)c2C1=O,2.9,0.72,"Activity (RAW264.7 [3]): Dose-dependent effect; Activity (RAW264.7 [4]): Active; inhibition (Mus musculus [5]): Active; inhibition (RAW264.7 [6]): Dose-dependent effect; IC50 (RAW264.7 [6]; RAW264.7, 22 h): 8.7 µg/mL; Activity (RAW264.7 [7]): Active; Activity (RAW264.7 [8]): Active; Activity (RAW264.7 [9]): Active; inhibition [10]: Active; Activity (RAW264.7 [11]): Active; Activity (RAW264.7 [12]): Dose-dependent effect; Activity (RAW264.7 [13]): Active; viability at 22 h, 40 ug/ml [14]: 17%; viability at 22 h [15]: > 95%; inhibition (Mus musculus [16]): Active; Activity (RAW264.7 [17]): Dose-dependent effect"

Structure (SMILES),Activity (RAW264.7 [1]) [%],Activity (RAW264.7 [2]) [µM],other results
CCCCCCN1C(=O)c2cc(OC)cc(OC)c2C1=O,92.6,23.01,
CCN1C(=O)c2cc(O)cc(O)c2C1=O,85,21.12,
O=C1c2cc(O)cc(O)c2C(=O)N1Cc1cccc(F)c1,42.1,10.46,
CCCCCN1C(=O)c2cc(O)cc(O)c2C1=O,45.5,11.3,
CCCN1C(=O)c2cc(O)cc(O)c2C1=O,83.3,20.71,
COc1cc(OC)c2c(c1)C(=O)N(Cc1ccccc1F)C2=O,75.9,18.87,
CCCCCCN1C(=O)c2cc(O)cc(O)c2C1=O,8,1.98,
CC(C)N1C(=O)c2cc(O)cc(O)c2C1=O,82.4,20.47,
COc1cc(OC)c2c(c1)C(=O)N(Cc1cccc(C)c1)C2=O,74.2,18.43,
CCCN1C(=O)c2cc(OC)cc(OC)c2C1=O,93.5,23.24,
CC1CCN=C(N)S1.Cl (centres undefined),,,Activity (RAW264.7 [18]): 2%; Activity (RAW264.7 [19]): 0.5 µM; inhibition at 50 µM (RAW264.7 [20]): 98%
CCCCCN1C(=O)c2cc(OC)cc(OC)c2C1=O,74.8,18.6,
COc1cc(OC)c2c(c1)C(=O)N(CCO)C2=O,99.8,24.8,
COc1cc(OC)c2c(c1)C(=O)N(Cc1ccc(Br)cc1)C2=O,81.1,20.16,
O=C1c2cc(O)cc(O)c2C(=O)N1Cc1ccccc1F,47.3,11.76,

# Reference: ChEMBL document CHEMBL4020752, “Synthesis and biological activity of new phthalimides as potential anti-inflammatory agents” (Bioorg Med Chem, 2017)
